# PMC7262549 (Biochemistry and Biophysics Reports, 2020)
# Like-named read-outs stand apart in the source and are kept apart here.
# Tests used:
# Details in all cases: 4 mM MgSO4
# Psag (wt) [1] = test: luminometry, peak light intensity, Michaelis-Menten fit; assay type: biochemical, Pristolycus sagulatus
# Pmat (wt) [2] = system: Pmat (wt)
# Sfla (wt) [3] = test: luminometry, peak light intensity, Michaelis-Menten fit; assay type: biochemical, Stenocladius flavipennis
# Sfla (wt) [4] = system: Sfla (wt)
# Dkum (wt) [5] = system: Dkum (wt)
# Pmat (wt) [6] = test: luminometry, peak light intensity, Michaelis-Menten fit; assay type: biochemical, Pyrocoelia matsumurai kumejimensis
# Dkum (wt) [7] = test: as above; assay type: biochemical, Drilaster kumejimensis
# MALuci2 (wt) = test: luminometry, peak light intensity, Michaelis-Menten fit; assay type: biochemical, Luciola sp.
# Summary of the method: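 Wild-type luciferase coding sequence from lantern cDNA, expressed from pRSET-B in E. coli JM109(DE3) and Ni-NTA purified. Luciferin Km: 50 μg/mL partially purified enzyme, luciferin 0.6–640 μM. ATP Km: 50 μg/mL purified enzyme, ATP 5–1920 μM. Light emission recorded 10 s at 0.02 s gating on a luminometer. Rate taken as peak intensity; Km from least-squares Michaelis–Menten fit.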
# Psag (wt) [8] = system: Psag (wt)
# [9] = read-out: Km (ATP μM), 50 mM Tris-HCl pH 8.0, 1 mM luciferin
# [10] = read-out: Km (luciferin μM), 50 mM Tris-HCl pH 8.0, 2 mM ATP
structure (smiles),measurement,setting,value
Nc1ncnc2c1ncn2[C@@H]1O[C@H](COP(=O)(O)OP(=O)(O)OP(=O)(O)O)[C@@H](O)[C@H]1O [ATP],Km,Psag (wt) [1]; [9],194 µM
same,Km,Pmat (wt) [2]; [9],98.1 µM
same,Km,Sfla (wt) [3]; [9],21.5 µM
same,Km,Sfla (wt) [4]; [9],9 µM
same,Km,Dkum (wt) [5]; [9],26.8 µM
same,Km,Pmat (wt) [6]; [9],104 µM
same,Km,Dkum (wt) [7]; [9],127 µM
same,Km,MALuci2 (wt); [9],188 µM
same,Km,Psag (wt) [8]; [9],282 µM
O=C(O)[C@H]1CSC(c2nc3ccc(O)cc3s2)=N1 [D-luciferin],Km,Psag (wt) [1]; [10],4.9 µM
same,Km,Pmat (wt) [2]; [10],62.2 µM
same,Km,Sfla (wt) [3]; [10],16.6 µM
same,Km,Sfla (wt) [4]; [10],6.6 µM
same,Km,Dkum (wt) [5]; [10],19.4 µM
same,Km,Pmat (wt) [6]; [10],14.2 µM
same,Km,Dkum (wt) [7]; [10],60.1 µM
same,Km,MALuci2 (wt); [10],4.25 µM
same,Km,Psag (wt) [8]; [10],222 µM
